ANO1 activ: activators or potentiators of mouse TMEM16A chloride channel | Q8BHY3 | actives 0.3% (n = 340,000) | HEK293 TMEM16A/YFP-H148Q/I152L, iodide quench fluorescence; hits give low values | B-score at 10 µM;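 active = fluorescence-ratio B-score plate-corrected deviation score at least 3 library SD below zero, with starting fluorescence score within 5 deviations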;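 also: channel opened by trigger with iodide after compound preincubation; score built on the fluorescence ratio of max minus min over baseline; more negative score means more quench and so TMEM16A activation or potentiation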
Target sequence (Q8BHY3 whole entry, looked up): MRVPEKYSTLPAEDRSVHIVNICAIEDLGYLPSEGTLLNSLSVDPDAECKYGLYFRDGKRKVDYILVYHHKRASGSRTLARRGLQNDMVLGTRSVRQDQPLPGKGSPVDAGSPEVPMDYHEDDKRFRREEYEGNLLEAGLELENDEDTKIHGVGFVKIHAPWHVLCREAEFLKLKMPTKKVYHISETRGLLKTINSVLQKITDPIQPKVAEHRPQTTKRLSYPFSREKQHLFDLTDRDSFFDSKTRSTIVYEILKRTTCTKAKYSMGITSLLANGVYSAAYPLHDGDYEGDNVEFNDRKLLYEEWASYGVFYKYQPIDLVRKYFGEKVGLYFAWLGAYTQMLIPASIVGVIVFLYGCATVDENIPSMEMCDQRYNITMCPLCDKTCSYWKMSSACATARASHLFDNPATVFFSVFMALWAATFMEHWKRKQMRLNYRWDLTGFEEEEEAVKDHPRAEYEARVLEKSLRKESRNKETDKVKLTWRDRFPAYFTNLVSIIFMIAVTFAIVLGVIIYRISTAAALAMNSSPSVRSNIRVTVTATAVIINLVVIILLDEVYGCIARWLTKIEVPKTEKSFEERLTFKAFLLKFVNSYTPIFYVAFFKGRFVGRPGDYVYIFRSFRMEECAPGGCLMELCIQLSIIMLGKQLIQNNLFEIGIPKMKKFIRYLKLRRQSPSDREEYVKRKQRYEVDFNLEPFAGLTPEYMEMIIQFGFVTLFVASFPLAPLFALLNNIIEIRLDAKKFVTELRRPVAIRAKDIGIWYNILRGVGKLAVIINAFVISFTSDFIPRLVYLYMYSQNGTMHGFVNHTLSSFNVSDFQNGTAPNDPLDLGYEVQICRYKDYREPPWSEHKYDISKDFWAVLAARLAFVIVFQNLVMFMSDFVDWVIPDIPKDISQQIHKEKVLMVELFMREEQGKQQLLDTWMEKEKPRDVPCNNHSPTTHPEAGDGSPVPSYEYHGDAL
CRFR2-BP ag: agonists of human CRF-binding protein/CRF-R2 receptor complex; HEK293 CRF-R2/CRF-BP, calcium dye fluorescence (FLIPR); percent of saturating CRF peptide response; activation, % at 13.2 µM; actives 0.46% (n = 350,000);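 active = activation of at least 50%, plus an integration ratio under a set limit after plate pattern correction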;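 also: plate controls were neutral control wells without compound for no effect and CRF at EC100 for full effect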
ANO1 block: mouse TMEM16A channel inhibition, primary screen; Q8BHY3; HEK293 TMEM16A/YFP iodide influx fluorescence, ionomycin; normalized B-score (activity score, 25-100; higher = stronger inhibition) at 10 µM; actives 1.2% (n = 310,000); AID 588511;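 active = ratio plate-corrected score three or more library SD toward inhibition, starting fluorescence score within five deviations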;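 also: score derived from kinetic fluorescence span divided by baseline fluorescence per well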
TAAR1 ag: human TAAR1 agonism; Q96RJ0; activation, % at 3 µM; actives 0.99% (n = 360,000); CHO RD-HGA16 TAAR1, Fluo-8 calcium fluorescence; vehicle wells 0%, saturating PEA agonist 100%;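 active = activation above the mean activation of all test compounds in the run plus 3 SD, cut at about 38% in these data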
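Test system: RD-HGA16 (CHO) cells co-expressing Gα16 and hTAAR1 / Benchmarks: DMSO vehicle as 0%, PEA at EC100 as 100% / Repeats: no replicates (n 1) / Measure: % activation from peak over basal fluorescence ratio, DMSO-to-PEA scaled / Timing: 17-24 h plating, Fluo-8 75 min 37 °C, 30 min RT / Technique: kinetic Fluo-8 calcium fluorescence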
TAAR1 antagonist: antagonists of human TAAR1 | inhibition, % at 3 µM | actives 1.5% (n = 360,000) | CHO RD-HGA16 TAAR1, Fluo-8 calcium fluorescence, antagonist;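 active = inhibition above a per-plate cutoff, the mean inhibition of test compounds on that plate plus 3 SD, cut at about 49% in these data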;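 also: 0% = DMSO plus EC80 beta-PEA response and 100% = DMSO alone without agonist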
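Material: CHO RD-HGA16 cells bearing hTAAR1; compound dosing: one-point dosing, 3 µM nominal final; schedule: dye loading 75 min at 37 °C, then 30 min room temperature; measured by: calcium fluorescence with Fluo-8; control set: vehicle and agonist controls; replication: n of 1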
CRFR2-BP antag: antagonists of CRF-binding protein/CRF-R2 receptor complex. HEK293 CRF-R2/CRF-BP, CRF-induced calcium fluorescence. inhibition, % at 11.8 µM. actives 0.59% (n = 350,000);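 active = inhibition of the ligand-induced calcium signal above about 50% at the single tested concentration, limit read from the data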
TAAR1 nonsel count: nonselective antagonism, TAAR1 counter-screen | shares compounds with TAAR1 antagonist | counterscreen cell line, calcium fluorescence, antagonist mode | actives 77% (n = 2,400) | inhibition, % at 3 µM; in the data active = inhibition above about 22%;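 also: CHO-Ga16 host cells stimulated with ATP at an EC80 level; 0% = agonist EC80 plus vehicle and 100% = vehicle without agonist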
TAAR1 ant conf: human TAAR1 antagonism, confirmed; shares compounds with TAAR1 antagonist; TAAR1-expressing cells, fluorescence antagonist read-out; inhibition, % at 3 µM; actives 40% (n = 2,400); AID 651785; in the data active = inhibition above about 49%;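 also: CHO-Ga16 host cells challenged with agonist PEA near its EC80; 0% = agonist at EC80 plus vehicle and 100% = vehicle with no agonist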
Ga16 nonsel ag: nonselective Ga16 agonism, counter-screen; shares compounds with TAAR1 antagonist; AID 651953; activation, % at 3 µM; actives 18% (n = 2,400); Ga16-expressing cells, calcium fluorescence, agonist counterscreen; in the data active = activation above about 12%;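 also: 0% = vehicle wells and 100% = saturating stimulus response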
TAAR1 ag counter: activates human TAAR1 in antagonist counter-screen; hTAAR1 cell line, fluorescence activation, agonist mode; actives 2% (n = 2,400); activation, % at 3 µM; shares compounds with TAAR1 antagonist; AID 651955; in the data active = activation above about 37%;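 also: CHO cells stably expressing TAAR1 with calcium dye readout; 0% = DMSO vehicle and 100% = full agonist response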
The depositor's hits bear a star; i = inactive; / = not tested or not shown. The list is not random: actives were taken first. Their share in the collection is about 3.9%.

SMILES | ANO1 activ | CRFR2-BP ag | ANO1 block | TAAR1 ag | TAAR1 antagonist | CRFR2-BP antag | TAAR1 nonsel count | TAAR1 ant conf | Ga16 nonsel ag | TAAR1 ag counter
CO/N=C/NC(=O)c1c(OC)ccnc1Oc1ccc(F)cc1 | i | 0 | i | 3 | -18 | 7 | / | / | / | /
Cc1nn(-c2ccccc2)c(C)c1NC(=O)COC(=O)c1ccc(O)cc1O | i | 1 | i | 21 | 76* | -3 | 29* | 55* | 10 | 11
CCO[C@@H]1OC(C(=O)N2CCN(Cc3ccccc3)CC2)=C[C@H](c2csc3ccccc23)[C@H]1CCCO | i | 3 | i | 9 | 52* | 8 | 23* | 25 | 5 | 1
Cc1ccc(F)c(S(=O)(=O)NC(=O)C2(C)CCN2C(=O)c2ccccc2)c1 (stereo unspecified) | / | / | / | 1 | 1 | / | / | / | / | /
O=[N+]([O-])c1ccc(N/N=C/c2c[nH]c3ccccc23)cc1 | i | 180* | i | 25 | 89* | -226 | 36* | 63* | 18* | 9
CN(C)S(=O)(=O)c1cccc(-c2nn(-c3ccccc3)cc2/C=C2\SC(=S)NC2=O)c1 | i | 3 | i | 3 | 68* | 17 | 59* | 56* | 8 | 0
CCn1cnc2sc(C(=O)Oc3ccc(Br)cc3)c(C)c2c1=O | i | -3 | i | 6 | 2 | -33 | / | / | / | /
O=C(O)c1cccc(CN2C(=O)c3ccccc3C2=O)c1 | / | 0 | i | 1 | -15 | -16 | / | / | / | /
O=C(NCCc1ccc(F)cc1)C(=O)NCC1CCCN1S(=O)(=O)c1ccccc1 (stereo unspecified) | i | 2 | i | 16 | 65* | 10 | 27* | 51* | 10 | 14
O=[N+]([O-])c1cc(/C=N/Nc2nc3ccccc3[nH]2)c(O)cc1O | / | -3 | i | 9 | -3 | -2 | / | / | / | /
NS(=O)(=O)c1ccc(CCNC(=O)CCCNC(=O)c2ccc(Cl)cc2)cc1 | i | 0 | i | 0 | -9 | 8 | / | / | / | /
COc1ccccc1N1CCN(C(=O)/C=C/c2ccccc2)CC1 | i | -1 | i | 16 | 105* | -25 | 6 | 5 | 1 | 4
Cc1ccc(S(=O)(=O)N(C)C[C@H]2Oc3cc(C#Cc4ccccc4)ccc3S(=O)(=O)N([C@H](C)CO)C[C@@H]2C)cc1 | / | 1 | / | 3 | -5 | 9 | / | / | / | /
CCOC(=O)COc1c(Cl)cc(/C=C2\N=C(C)OC2=O)cc1OC | i | 0 | i | 2 | -20 | 6 | / | / | / | /
CC(C)CN1CC(=O)N2C(c3ccccc3)c3[nH]c4ccccc4c3C[C@H]2C1=O (stereo partly specified) | i | 28 | i | 36 | 61* | -16 | 23* | 45 | 13* | 18
Cc1cccc(N2CCN(C(=O)c3ccc(Cl)c(NC4=NC5CS(=O)(=O)CC5S4)c3)CC2C)c1 (stereo unspecified) | i | 0 | i | 15 | 56* | -5 | 26* | 43 | 8 | 8
O=C(CSc1cn(CCNC(=O)c2ccccc2F)c2ccccc12)NCC1CCCO1 (stereo unspecified) | i | 1 | i | 5 | -15 | 0 | / | / | / | /
CCOc1ccc(CNCCc2ccc(S(N)(=O)=O)cc2)cc1 | i | 2 | i | 2 | 3 | 2 | / | / | / | /
CC(=O)N1N=C(c2cccs2)CC1c1cc2cc(C)ccc2nc1Cl (stereo unspecified) | i | -2 | i | 7 | -28 | 11 | / | / | / | /
Cn1c(Cc2ccccc2)nnc1SCC(=O)NC1CCCCC1 | i | -1 | i | 2 | 3 | 29 | / | / | / | /
